High-throughput results: PubChem, several laboratories
In the library only some 3.2% were active in any assay of this set; here they are far more common.
MEKK3 PB1 HTS – MEKK3-MEK5 PB1 interaction, increase or decrease | bead-based flow cytometry, Alexa488-MEK5 binding to MEKK3; actives lie on both sides; 0 = blocked by unlabeled MEK5, 100 = vehicle | 290,000 compounds, 1.4% hits | AID 1529 | Q99759 | binding response (% of control), % at 10 µM;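 active = binding response more than 3 SD above or below the average of its plate-row segment, actives on both sides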;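 also: Alexa488 bead fluorescence after subtracting the streptavidin-only scavenger bead signal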
UBC13 polyUb – human UBC13 polyubiquitination inhibition | P61088 | UBC13 polyubiquitin chain formation, TR-FRET | inhibition, % at 20 µM | 330,000 compounds, 0.47% hits | AID 485273; in the data active = inhibition above about 45%, passing the limit was not always enough
MEKK2mut PB1 HTS – signal of MEK5 binding to mutant human MEKK2 PB1 domain; bead flow cytometry, Alexa488-MEK5 binding to MEKK2 mutant; percent response, % at 10 µM; 290,000 compounds, 0.35% hits; AID 1530; in the data active = percent response above about 24%, passing the limit was not always enough
Pemphigus Ab inh – human desmoglein-3 autoantibody binding inhibition; P32926; DSG3-coupled beads, scFv-anti-DSG3-GFP binding, flow cytometry; active compounds read low; binding (percent of control), % at 10 µM; 310,000 compounds, 0.48% hits;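 active = binding more than 3 SD below its plate's average and above zero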;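 also: hits lower antibody fragment binding to DSG3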
MEKK2 WT-MEK5 – raises or lowers MEK5 binding to wildtype human MEKK2 PB1 domain. binding response (% of control), % at 10 µM. 290,000 compounds, 1.1% hits. Q9Y2U5. bead flow cytometry, Alexa488-MEK5 binding to MEKK2 WT; actives lie on both sides; in the data active = binding response below about 67% or above about 130%
Apaf1 inhib – inhibitors of human Apaf-1 apoptosome. inhibition, % at 20 µM. 330,000 compounds, 0.71% hits. O14727. AID 489030. reconstituted apoptosome caspase-3 activity, DEVD-Rh110 fluorescence; active = inhibition of at least 40% at 20 µM;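 also: plate controls were DMSO wells for no effect and DEVD-CHO caspase inhibitor wells for full effect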
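Assay system: Apoptosome proteins | Medium: pH 7.5 Hepes buffer with CHAPS, BSA, DTT | Also added: Cytochrome c and DEVD-Rh110 substrate | Times: 30 min plus 50 min, RT | Detection: Rhodamine 110 fluorescence at Ex 480/Em 540 nm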
MEKK2wt confirm – raises or lowers MEK5 binding to wildtype human MEKK2, retest. binding response (% of control), % at 10 µM. 5,900 compounds, 2.4% hits. shares compounds with MEKK3 PB1 HTS. bead flow cytometry, Alexa488-MEK5 binding to MEKK2 WT; actives lie on both sides; in the data active = binding response below about 16% or above about 210%; inactive = in between
MEKK2mut-MEK5 – signal of MEK5 binding to mutant human MEKK2, retest | shares compounds with MEKK3 PB1 HTS | bead flow cytometry, Alexa488-MEK5 binding to MEKK2 mutant | percent response, % at 10 µM | 5,900 compounds, 2% hits; in the data active = percent response mostly above about 71%, no sharp cut-off; inactive = mostly below about 38%;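 also: higher means compound restores mutant binding toward wildtype level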
MEKK3 confirm – confirmation of inhibitors of MEK5 binding to human MEKK3. shares compounds with MEKK3 PB1 HTS. bead flow cytometry, Alexa488-MEK5 binding to MEKK3; active compounds read low. binding response (% of control), % at 10 µM. 5,900 compounds, 1.8% hits;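 active = binding response below 72% of control, or above a set upper limit, though filed actives all read lower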;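 also: 100% = DMSO only wells and 0% = binding blocked by excess unlabeled MEK5; lower values mean stronger disruption of MEK5 binding to MEKK3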
Numbers without * were called inactive; i = inactive; · = no result given; [ ] = another dose, or the depositor's remark.

SMILES	MEKK3 PB1 HTS	UBC13 polyUb	MEKK2mut PB1 HTS	Pemphigus Ab inh	MEKK2 WT-MEK5	Apaf1 inhib	MEKK2wt confirm	MEKK2mut-MEK5	MEKK3 confirm
COc1ccc(Cl)cc1N(C(=O)Nc1cccc(Cl)c1)C1=NCC(C)S1 (stereo unspecified)	129.0*	-8.1	0.0	94.2	108.0	-3.4	108.0	2.0	106.0
Cc1[nH]n(-c2ccccc2)c(=O)c1Sc1ccc(Cl)cc1	106.0	-11.0	2.0	98.2	106.0	21.5	·	·	·
O=C(C[n+]1ccccc1)Nc1ccccc1	·	-2.4	·	114.9	·	-14.0	·	·	·
CCOc1cc(CNC(C)(C)CO)cc(Br)c1OCc1ccc(Cl)cc1Cl	117.0	39.2	75.0*	104.1	262.0*	5.1	202.0	67.0	116.0
CCOc1ccc(NC(=S)NCCCN2CCN(c3ccc(OC)cc3)CC2)cc1	115.0	-2.0	8.0	98.3	140.0*	0.5	138.0	29.0	102.0
COc1ccccc1NC(=O)CSc1nc(N)c(C#N)cc1C#N	130.0*	15.8	0.0	106.7	109.0	-2.8	104.0	14.0	105.0
COc1ccc(CN2CCN(C)CC2)cc1OCc1ccccc1	69.0*[inhibitor]	8.8	-9.0	99.1	82.0	-10.9	108.0	7.0	108.0
Cc1cc(NC(=O)CN2C(=O)N(C)C3(CCCCC3)C2=O)ccc1Br	·	5.0	·	107.9	·	2.2	·	·	·
COc1ccccc1NS(=O)(=O)c1ccc(NC(C)=O)cc1	96.0	14.8	1.0	95.9	94.0	-8.6	·	·	·
Oc1ccccc1Nc1nc(NCc2ccco2)c2ccccc2n1	103.0	21.1	15.0	109.2	117.0	-9.8	·	·	·
COc1ccc(N2CCN(CCCNC(=O)c3cc4sccc4n3C)CC2)cc1	108.0	-85.0	18.0	98.9	148.0*	-4.3	126.0	22.0	108.0
C[n+]1c2n(c3ccccc31)N=C(c1ccc(-c3ccccc3)cc1)CS2	112.0	16.9	6.0	98.4	159.0*	26.6	120.0	-22.0	89.0
COc1cccc(NC(=O)CSc2ncc(S(=O)(=O)c3ccccc3)c(=O)[nH]2)c1	134.0*	-6.5	29.0	86.4	118.0	-0.7	101.0	2.0	107.0
COc1cccc(Nc2nc3cc(C)ccc3cc2C)c1	·	·	·	100.8	·	·	·	·	·
CCN1/C(=C/c2ccc3cc(C)ccc3[n+]2CC)Sc2ccccc21	68.0	i	-7.0	254.0	14.0*[inhibitor]	37.3	39.0	-26.0	81.0
COc1ccc(-c2c[n+](CC(=O)N3c4ccccc4Sc4ccccc43)c3n2CCC3)cc1	101.0	29.6	16.0	110.5	123.0	4.2	·	·	·
C=Cn1cc[n+](CC(=O)C(C)(C)C)c1	137.0*	8.2	2.0	98.6	107.0	-13.4	106.0	10.0	106.0
CCOC(=O)c1cc2cc([N+](=O)[O-])ccc2oc1=O	75.0*[inhibitor]	-22.2	-28.0	96.9	76.0	5.6	102.0	7.0	100.0
CN1CCN(S(=O)(=O)c2ccc(NC(=O)c3ccccc3Cl)cc2)CC1	100.0	-5.4	2.0	107.4	105.0	-7.6	·	·	·
O=C(CC1SC(=O)N(c2ccccc2)C1=O)Nc1ccc(Br)cc1 (stereo unspecified)	101.0	11.3	-5.0	106.4	98.0	-9.9	·	·	·
CCN1CCN(Cc2nc3cc(NC(=O)COc4ccc([N+](=O)[O-])cc4)ccc3n2C)CC1	96.0	-2.6	0.0	101.3	96.0	5.4	·	·	·
COc1ccccc1-c1ccc([C@@H]2C[C@H]3[C@@H](CN2)CON3C)cc1	·	·	·	97.8	·	·	·	·	·
CC(C)c1ccc(N(C)C(=O)Cc2c(C(=O)O)n(C)c3ccccc23)cc1	1.0*[inhibitor]	-5.4	-15.0	133.7	-1.0*[inhibitor]	5.0	100.0	1.0	100.0
CC1(CCC(=O)O)C(=O)CCC2C1CCC1(C)C2CCC1(C)O (stereo unspecified)	·	·	·	92.6	·	·	·	·	·
COCCNC(=O)c1c(NC(=O)c2nc(SC)ncc2Cl)sc2c1CCCC2	82.0*[inhibitor]	-2.5	-10.0	100.6	82.0	-6.0	106.0	4.0	104.0
SMILES	MEKK3 PB1 HTS	UBC13 polyUb	MEKK2mut PB1 HTS	Pemphigus Ab inh	MEKK2 WT-MEK5	Apaf1 inhib	MEKK2wt confirm	MEKK2mut-MEK5	MEKK3 confirm
Cn1c(Cn2c(C(F)(F)F)nc3ccccc32)nc2ccccc21	109.0	5.9	24.0*	104.9	110.0	3.3	102.0	5.0	103.0
COCCn1c(=S)[nH]c2cc(C(=O)NCC3CCCO3)ccc2c1=O (stereo unspecified)	108.0	-2.2	5.0	102.8	108.0	-10.4	·	·	·
Cc1oc2c(CN3CCOCC3)c(O)ccc2c(=O)c1-c1ccc(Cl)cc1	38.0*[inhibitor]	9.7	-16.0	94.2	44.0*[inhibitor]	-3.1	107.0	7.0	101.0
C/C(=N/NC(=O)c1ccoc1C)c1ccc(N2CCOCC2)cc1	131.0*	7.6	1.0	113.3	104.0	-5.1	100.0	-6.0	101.0
COc1ccc(-n2cc(CNC3CCN(C)CC3)c(-c3cccc(F)c3)n2)cc1	108.0	14.3	49.0	103.1	169.0*	-2.1	150.0	36.0	109.0
Oc1ccccc1CNc1ccc2c(c1)OCCO2	102.0	4.2	0.0	96.0	94.0	-10.0	·	·	·
COc1ccc(-n2c(C)cc(-c3csc(N)n3)c2C)cc1	128.0*	6.0	2.0	75.5	98.0	9.0	106.0	4.0	98.0
CCOC(=O)c1c(C)[nH]c(C(=O)COC(=O)COc2ccccc2C=O)c1C	70.0*[inhibitor]	-9.2	-2.0	126.0	91.0	4.6	98.0	2.0	101.0
COC(=O)C[C@@H]1C[C@H]2c3cc(NC(=O)Nc4ccccc4F)ccc3O[C@H]2[C@H](CO)O1	·	·	·	102.1	·	·	·	·	·
CC(=O)Nc1nc2[nH]ccc2c(=O)[nH]1	·	·	·	104.6	·	·	·	·	·
COc1ccccc1CNC(=O)COC(=O)c1ccccc1SCC(=O)N1CCCC1	·	-1.2	·	101.8	·	2.9	·	·	·
O=C(NCc1ccco1)NC12CC3CC(CC(C3)C1)C2	81.0*[inhibitor]	-1.6	-13.0	101.9	91.0	15.0	98.0	0.0	97.0
